Data as given in ChEMBL document CHEMBL1151428, “Capability of 11 antipneumococcal antibiotics to select for resistance by multistep and single-step methodologies” (2007).
≈ marks a conversion by molar mass, not a printed value.

How the values were obtained:
Type in all cases: functional
[1] = system: Streptococcus pneumoniae; experiment: Antimicrobial activity against drug-resistant Streptococcus pneumoniae isolate 24 after 50 passages with moxifloxacin measured after 10 antibiotic-free subculture by multi-step resistance selection technique
Method in brief: (§1)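 Mutants selected by daily broth passage in subinhibitory drug in cation-adjusted Mueller-Hinton broth with 5% lysed horse blood. Stability was tested by 10 daily passages on blood agar without antibiotic, then macrodilution MIC.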

[2] = system: Streptococcus pneumoniae; experiment: Antimicrobial activity against drug-resistant Streptococcus pneumoniae isolate 24 after 14 passages with Telithromycin measured after 10 antibiotic-free subculture by multi-step resistance selection technique; method in brief: as §1
[3] = system: Streptococcus pneumoniae; experiment: Antimicrobial activity against drug-resistant Streptococcus pneumoniae isolate 24 by NCCLS M7-A7 method
[4] = system: Streptococcus pneumoniae; experiment: Antimicrobial activity against drug-resistant Streptococcus pneumoniae isolate 1635 after 49 passages with clarithromycin measured after 10 antibiotic-free subculture by multi-step resistance selection technique
[5] = system: Streptococcus pneumoniae; experiment: Antimicrobial activity against drug-resistant Streptococcus pneumoniae isolate 1635 after 14 passages with azithromycin measured after 10 antibiotic-free subculture by multi-step resistance selection technique; method in brief: as §1
[6] = system: Streptococcus pneumoniae; experiment: Antimicrobial activity against drug-resistant Streptococcus pneumoniae isolate 1635 after 14 passages by multi-step resistance selection technique
Method in brief: (§2)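 Daily serial passage in subinhibitory drug levels in 1 ml cation-adjusted Mueller-Hinton broth with 5% lysed horse blood; fresh broth for tigecycline. Each day, 10 μl were taken from the tube one to two dilutions below the MIC whose turbidity matched the growth control, and used to set the next MIC. […] MIC by macrodilution.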

[7] = system: Streptococcus pneumoniae; experiment: Antimicrobial activity against drug-resistant Streptococcus pneumoniae isolate 1635 by NCCLS M7-A7 method
[8] = system: Streptococcus pneumoniae; experiment: Antimicrobial activity against drug-resistant Streptococcus pneumoniae isolate 3243 after 20 passages with moxifloxacin measured after 10 antibiotic-free subculture by multi-step resistance selection technique; method in brief: as §1
[9] = system: Streptococcus pneumoniae; experiment: Antimicrobial activity against drug-resistant Streptococcus pneumoniae isolate 3243 after 41 passages with clarithromycin measured after 10 antibiotic-free subculture by multi-step resistance selection technique
[10] = system: Streptococcus pneumoniae; experiment: Antimicrobial activity against drug-resistant Streptococcus pneumoniae isolate 3243 after 33 passages with azithromycin measured after 10 antibiotic-free subculture by multi-step resistance selection technique; method in brief: as §1
[11] = system: Streptococcus pneumoniae; experiment: Antimicrobial activity against drug-resistant Streptococcus pneumoniae isolate 3243 after 29 passages with Telithromycin measured after 10 antibiotic-free subculture by multi-step resistance selection technique; method in brief: as §1
[12] = system: Streptococcus pneumoniae; experiment: Antimicrobial activity against drug-resistant Streptococcus pneumoniae isolate 3243 after 33 passages by multi-step resistance selection technique; method in brief: as §2
[13] = system: Streptococcus pneumoniae; experiment: Antimicrobial activity against drug-resistant Streptococcus pneumoniae isolate 3243 by NCCLS M7-A7 method
[14] = system: Streptococcus pneumoniae; experiment: Antimicrobial activity against drug-resistant Streptococcus pneumoniae isolate 3676 after 50 passages with moxifloxacin measured after 10 antibiotic-free subculture by multi-step resistance selection technique
[15] = system: Streptococcus pneumoniae; experiment: Antimicrobial activity against drug-resistant Streptococcus pneumoniae isolate 3274 after 48 passages with Telithromycin measured after 10 antibiotic-free subculture by multi-step resistance selection technique; method in brief: as §1
[16] = system: Streptococcus pneumoniae; experiment: Antimicrobial activity against drug-resistant Streptococcus pneumoniae isolate 3274 after 50 passages by multi-step resistance selection technique
Method in brief: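 Daily serial passage in subinhibitory drug levels in 1 ml cation-adjusted Mueller-Hinton broth with 5% lysed horse blood; fresh broth for tigecycline. Each day, 10 μl were taken from the tube one to two dilutions below the MIC whose turbidity matched the growth control, and used to set the next MIC. MIC by macrodilution.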

[17] = system: Streptococcus pneumoniae; experiment: Antimicrobial activity against drug-resistant Streptococcus pneumoniae isolate 3274 by NCCLS M7-A7 method
[18] = system: Streptococcus pneumoniae; experiment: Antimicrobial activity against drug-resistant Streptococcus pneumoniae isolate 2527 after 14 passages with gemifloxacin measured after 10 antibiotic-free subculture by multi-step resistance selection technique; method in brief: as §1
[19] = system: Streptococcus pneumoniae; experiment: Antimicrobial activity against drug-resistant Streptococcus pneumoniae isolate 2527 after 20 passages with azithromycin measured after 10 antibiotic-free subculture by multi-step resistance selection technique; method in brief: as §1
[20] = system: Streptococcus pneumoniae; experiment: Antimicrobial activity against drug-resistant Streptococcus pneumoniae isolate 2527 after 20 passages by multi-step resistance selection technique
[21] = system: Streptococcus pneumoniae; experiment: Antimicrobial activity against drug-resistant Streptococcus pneumoniae isolate 2527 by NCCLS M7-A7 method
[22] = system: Streptococcus pneumoniae; experiment: Antimicrobial activity against drug-resistant Streptococcus pneumoniae isolate 3665 after 50 passages by multi-step resistance selection technique
Method in brief: (§3)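 Daily serial passage in broth at subinhibitory drug levels: 1 ml cation-adjusted Mueller-Hinton broth with 5% lysed horse blood; fresh broth for tigecycline. Each day 10 μl inoculum taken from the tube one to two dilutions below MIC matching growth-control turbidity, used to set next MIC. Continued until ≥8-fold MIC rise, minimum 14, maximum 50 passages; MIC read by macrodilution.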

[23] = system: Streptococcus pneumoniae; experiment: Antimicrobial activity against drug-resistant Streptococcus pneumoniae isolate 3665 by NCCLS M7-A7 method
[24] = system: Streptococcus pneumoniae; experiment: Antimicrobial activity against drug-resistant Streptococcus pneumoniae isolate 1077 after 49 passages with clindamycin measured after 10 antibiotic-free subculture by multi-step resistance selection technique
[25] = system: Streptococcus pneumoniae; experiment: Antimicrobial activity against drug-resistant Streptococcus pneumoniae isolate 1077 after 29 passages with azithromycin measured after 10 antibiotic-free subculture by multi-step resistance selection technique; method in brief: as §1
[26] = system: Streptococcus pneumoniae; experiment: Antimicrobial activity against drug-resistant Streptococcus pneumoniae isolate 1077 after 15 passages with Telithromycin measured after 10 antibiotic-free subculture by multi-step resistance selection technique; method in brief: as §1
[27] = system: Streptococcus pneumoniae; experiment: Antimicrobial activity against drug-resistant Streptococcus pneumoniae isolate 1077 after 29 passages by multi-step resistance selection technique; method in brief: as §2
[28] = system: Streptococcus pneumoniae; experiment: Antimicrobial activity against drug-resistant Streptococcus pneumoniae isolate 1077 by NCCLS M7-A7 method
[29] = system: Streptococcus pneumoniae; experiment: Antimicrobial activity against drug-resistant Streptococcus pneumoniae isolate 1076 after 35 passages with moxifloxacin measured after 10 antibiotic-free subculture by multi-step resistance selection technique; method in brief: as §1
[30] = system: Streptococcus pneumoniae; experiment: Antimicrobial activity against drug-resistant Streptococcus pneumoniae isolate 1076 after 14 passages with Telithromycin measured after 10 antibiotic-free subculture by multi-step resistance selection technique; method in brief: as §1
[31] = system: Streptococcus pneumoniae; experiment: Antimicrobial activity against drug-resistant Streptococcus pneumoniae isolate 1076 by NCCLS M7-A7 method
[32] = system: Streptococcus pneumoniae; experiment: Antimicrobial activity against drug-resistant Streptococcus pneumoniae isolate 3009 after 19 passages with moxifloxacin measured after 10 antibiotic-free subculture by multi-step resistance selection technique; method in brief: as §1
[33] = system: Streptococcus pneumoniae; experiment: Antimicrobial activity against drug-resistant Streptococcus pneumoniae isolate 3009 after 18 passages with levofloxacin measured after 10 antibiotic-free subculture by multi-step resistance selection technique; method in brief: as §1
[34] = system: Streptococcus pneumoniae; experiment: Antimicrobial activity against drug-resistant Streptococcus pneumoniae isolate 3009 after 21 passages with gemifloxacin measured after 10 antibiotic-free subculture by multi-step resistance selection technique; method in brief: as §1
[35] = system: Streptococcus pneumoniae; experiment: Antimicrobial activity against drug-resistant Streptococcus pneumoniae isolate 3009 after 25 passages with clarithromycin measured after 10 antibiotic-free subculture by multi-step resistance selection technique
[36] = system: Streptococcus pneumoniae; experiment: Antimicrobial activity against drug-resistant Streptococcus pneumoniae isolate 3009 by NCCLS M7-A7 method
[37] = system: Streptococcus pneumoniae; experiment: Antimicrobial activity against drug-resistant Streptococcus pneumoniae isolate 1635 after 14 passages with clindamycin measured after 10 antibiotic-free subculture by multi-step resistance selection technique
[38] = system: Streptococcus pneumoniae; experiment: Antimicrobial activity against drug-resistant Streptococcus pneumoniae isolate 37 by NCCLS M7-A7 method
[39] = system: Streptococcus pneumoniae; experiment: Antimicrobial activity against drug-resistant Streptococcus pneumoniae isolate 37 after 14 passages with Telithromycin measured after 10 antibiotic-free subculture by multi-step resistance selection technique
[40] = system: Streptococcus pneumoniae; experiment: Antimicrobial activity against drug-resistant Streptococcus pneumoniae isolate 3413 by NCCLS M7-A7 method
[41] = system: Streptococcus pneumoniae; experiment: Antimicrobial activity against drug-resistant Streptococcus pneumoniae isolate 3413 after 30 passages with Telithromycin measured after 10 antibiotic-free subculture by multi-step resistance selection technique; method in brief: as §1
[42] = system: Streptococcus pneumoniae; experiment: Antimicrobial activity against drug-resistant Streptococcus pneumoniae isolate 3676 after 44 passages with clarithromycin measured after 10 antibiotic-free subculture by multi-step resistance selection technique
[43] = system: Streptococcus pneumoniae; experiment: Antimicrobial activity against drug-resistant Streptococcus pneumoniae isolate 3676 after 14 passages with Telithromycin measured after 10 antibiotic-free subculture by multi-step resistance selection technique
[44] = system: Streptococcus pneumoniae; experiment: Antimicrobial activity against drug-resistant Streptococcus pneumoniae isolate 3676 after 50 passages by multi-step resistance selection technique; method in brief: as §3
[45] = system: Streptococcus pneumoniae; experiment: Antimicrobial activity against drug-resistant Streptococcus pneumoniae isolate 3676 by NCCLS M7-A7 method
[46] = system: Streptococcus pneumoniae; experiment: Antimicrobial activity against drug-resistant Streptococcus pneumoniae isolate 3665 after 38 passages with moxifloxacin measured after 10 antibiotic-free subculture by multi-step resistance selection technique
[47] = system: Streptococcus pneumoniae; experiment: Antimicrobial activity against drug-resistant Streptococcus pneumoniae isolate 3665 after 26 passages with clarithromycin measured after 10 antibiotic-free subculture by multi-step resistance selection technique
[48] = system: Streptococcus pneumoniae; experiment: Antimicrobial activity against drug-resistant Streptococcus pneumoniae isolate 3665 after 14 passages with Telithromycin measured after 10 antibiotic-free subculture by multi-step resistance selection technique

With `CC[C@H]1OC(=O)[C@H](C)[C@@H](O[C@H]2C[C@@](C)(OC)[C@@H](O)[C@H](C)O2)[C@H](C)[C@@H](O[C@@H]2O[C@H](C)C[C@H](N(C)C)[C@H]2O)[C@](C)(O)C[C@@H](C)CN(C)[C@H](C)[C@@H](O)[C@]1(C)O` [AZITHROMYCIN] the MIC [1] was greater than 64 µg/mL, the MIC [2] was greater than 64 µg/mL and the MIC [3] was greater than 64 µg/mL. The MIC [4] was greater than 64 µg/mL, the MIC [5] was greater than 64 µg/mL and the MIC [6] was greater than 64 µg/mL. For the same molecule, the MIC [7] was 2 µg/mL (≈ 2.67 µM), the MIC [8] was 0.016 µg/mL (≈ 0.0214 µM) and the MIC [9] was 1 µg/mL (≈ 1.34 µM). It also gave an MIC [10] of 0.5 µg/mL (≈ 0.668 µM), an MIC [11] greater than 64 µg/mL and an MIC [12] of 0.25 µg/mL (≈ 0.334 µM). For the same molecule, the MIC [13] was 0.03 µg/mL (≈ 0.0401 µM), the MIC [14] was 4 µg/mL (≈ 5.34 µM) and the MIC [15] was 1 µg/mL (≈ 1.34 µM). The MIC [16] was 0.008 µg/mL (≈ 0.0107 µM), the MIC [17] was 0.008 µg/mL (≈ 0.0107 µM) and the MIC [18] was 0.03 µg/mL (≈ 0.0401 µM). It also gave an MIC [19] of 4 µg/mL (≈ 5.34 µM), an MIC [20] of 4 µg/mL (≈ 5.34 µM) and an MIC [21] of 0.016 µg/mL (≈ 0.0214 µM). The MIC [22] was 16 µg/mL (≈ 21.4 µM), the MIC [23] was 8 µg/mL (≈ 10.7 µM) and the MIC [24] was greater than 64 µg/mL. For the same molecule, the MIC [25] was greater than 64 µg/mL, the MIC [26] was greater than 64 µg/mL and the MIC [27] was greater than 64 µg/mL. For the same molecule, the MIC [28] was 0.03 µg/mL (≈ 0.0401 µM), the MIC [29] was greater than 64 µg/mL and the MIC [30] was greater than 64 µg/mL. It also gave an MIC [31] greater than 64 µg/mL, an MIC [32] greater than 64 µg/mL and an MIC [33] greater than 64 µg/mL. It also gave an MIC [34] greater than 64 µg/mL, an MIC [35] greater than 64 µg/mL and an MIC [36] greater than 64 µg/mL. For the same molecule, the MIC [37] was 4 µg/mL (≈ 5.34 µM), the MIC [38] was greater than 64 µg/mL and the MIC [39] was greater than 64 µg/mL. The MIC [40] was greater than 64 µg/mL, the MIC [41] was greater than 64 µg/mL and the MIC [42] was 16 µg/mL (≈ 21.4 µM). It also gave an MIC [43] of 2 µg/mL (≈ 2.67 µM), an MIC [44] of 8 µg/mL (≈ 10.7 µM) and an MIC [45] of 4 µg/mL (≈ 5.34 µM). The MIC [46] was 8 µg/mL (≈ 10.7 µM), the MIC [47] was 8 µg/mL (≈ 10.7 µM) and the MIC [48] was 4 µg/mL (≈ 5.34 µM).
